From ChEMBL document CHEMBL1129929, “Analogues of methotrexate in rheumatoid arthritis. 1. Effects of 10-deazaaminopterin analogues on type II collagen-induced arthritis in mice” (J Med Chem, 1997) come the findings set out here.

Molecules are shown by their SMILES.

A short description of experiment [1]: Concentration required to inhibit the growth of chang liver cells. The experiment is classed as functional. To be noted: Homo sapiens.
The subject of experiment [2] is L1210. In words: Concentration required to inhibit the growth of L1210 cells. Type of experiment: functional, cell-based. The conditions noted are these: Mus musculus.
For experiment [3], the system named is Mus musculus. In words: Incidence of disease(mouse type II collagen arthritis) was scored as the percentage of animals within each experimental group that exhibited joint or limb inflammation on day 30 at intraperitoneal of dose 15 mg/kg. The experiment is classed as functional. The method in brief: (§1)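 DBA/1 mice were immunized with bovine type II collagen (modified Courtenay method), with a collagen booster on day 21. Compounds were given ip starting 2 days before the first collagen challenge and every 2 days thereafter. Incidence was the percentage of animals per group with joint or limb inflammation, scored on days 23, 30, 37 and 44.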

The test system of experiment [4] is Mus musculus. The experiment can be described thus: Incidence of disease(mouse type II collagen arthritis) was scored as the percentage of animals within each experimental group that exhibited joint or limb inflammation on day 30 at intraperitoneal of dose 9 mg/kg. Type of experiment: functional. Put shortly: as §1
The test system of experiment [5] is Mus musculus. In words: Incidence of disease(mouse type II collagen arthritis) was scored as the percentage of animals within each experimental group that exhibited joint or limb inflammation on day 37 at intraperitoneal of dose 12 mg/kg. Type of experiment: functional. The method in brief:
as §1

The test system of experiment [6] is Mus musculus. In words: Incidence of disease(mouse type II collagen arthritis) was scored as the percentage of animals within each experimental group that exhibited joint or limb inflammation on day 37 at intraperitoneal of dose 15 mg/kg. The experiment is classed as functional. The method in brief:
as §1

In experiment [7] the test system is Mus musculus. The experiment can be described thus: Incidence of disease(mouse type II collagen arthritis) was scored as the percentage of animals within each experimental group that exhibited joint or limb inflammation on day 23 at intraperitoneal dose of 12 mg/kg. Type of experiment: functional. Put shortly: as §1
The subject of experiment [8] is Mus musculus. In words: Incidence of disease(mouse type II collagen arthritis) was scored as the percentage of animals within each experimental group that exhibited joint or limb inflammation on day 23 at intraperitoneal dose of 15 mg/kg. Type of experiment: functional. Put shortly: as §1
Experiment [9] has as its system Mus musculus. The experiment can be described thus: Incidence of disease(mouse type II collagen arthritis) was scored as the percentage of animals within each experimental group that exhibited joint or limb inflammation on day 23 at intraperitoneal dose of 9 mg/kg. The experiment is classed as functional. Put shortly: as §1
For experiment [10], the system named is Mus musculus. In words: Incidence of disease(mouse type II collagen arthritis) was scored as the percentage of animals within each experimental group that exhibited joint or limb inflammation on day 30 at intraperitoneal of dose 12 mg/kg. Type of experiment: functional. Put shortly: as §1
Experiment [11] concerns Mus musculus. The experiment can be described thus: Incidence of disease(mouse type II collagen arthritis) was scored as the percentage of animals within each experimental group that exhibited joint or limb inflammation on day 44 at intraperitoneal of dose 9 mg/kg. The experiment is classed as functional. The method in brief: as §1
Experiment [12] concerns Mus musculus. The experiment can be described thus: Tested for antiinflammatory activity on mouse type II collagen arthritis as Paw swelling* of all animals in each group on day 37 at intraperitoneal dose of 9 mg/kg. The experiment is classed as functional. Put shortly:
(§2)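 DBA/1 mice immunized with bovine type II collagen (Courtenay method, modified), antigen booster at day 21. Compounds given ip from 2 days before the first collagen challenge, then every 2 days. Hind paw dimensions (mm) measured for both limbs of all animals, expressed as mean ± SD. Eight mice per dose; untreated controls pooled from four experiments (48 animals).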

The subject of experiment [13] is Mus musculus. In words: Tested for antiinflammatory activity on mouse type II collagen arthritis as Paw swelling* of all animals in each group on day 44 at intraperitoneal dose of 12 mg/kg. Type of experiment: functional. Put shortly: as §2
For experiment [14], the system named is Mus musculus. In words: Tested for antiinflammatory activity on mouse type II collagen arthritis as Paw swelling* of all animals in each group on day 44 at intraperitoneal dose of 15 mg/kg. The experiment is classed as functional. The method in brief: as §2
Experiment [15] relates to Mus musculus. In words: Tested for antiinflammatory activity on mouse type II collagen arthritis as Paw swelling* of all animals in each group on day 23 at intraperitoneal dose of 9 mg/kg. Type of experiment: functional. Put shortly:
as §2

Experiment [16] concerns Mus musculus. The experiment can be described thus: Tested for antiinflammatory activity on mouse type II collagen arthritis as Paw swelling* of all animals in each group on day 30 at intraperitoneal dose of 12 mg/kg. Type of experiment: functional. The method in brief:
as §2

In experiment [17] the test system is Mus musculus. In words: Tested for antiinflammatory activity on mouse type II collagen arthritis as Paw swelling* of all animals in each group on day 30 at intraperitoneal dose of 15 mg/kg. Type of experiment: functional. The method in brief:
as §2

The test system of experiment [18] is Mus musculus. In words: Tested for antiinflammatory activity on mouse type II collagen arthritis as Paw swelling* of all animals in each group on day 23 at intraperitoneal dose of 12 mg/kg. The experiment is classed as functional. The method in brief:
as §2

Experiment [19] has as its system Mus musculus. The experiment can be described thus: Tested for antiinflammatory activity on mouse type II collagen arthritis as Paw swelling* of all animals in each group on day 23 at intraperitoneal dose of 15 mg/kg. The experiment is classed as functional. Put shortly:
as §2

For experiment [20], the system named is Mus musculus. In words: Incidence of disease(mouse type II collagen arthritis) was scored as the percentage of animals within each experimental group that exhibited joint or limb inflammation on day 37 at intraperitoneal of dose 9 mg/kg. Type of experiment: functional. Put shortly:
as §1

For experiment [21], the system named is Mus musculus. The experiment can be described thus: Incidence of disease(mouse type II collagen arthritis) was scored as the percentage of animals within each experimental group that exhibited joint or limb inflammation on day 44 at intraperitoneal of dose 12 mg/kg. The experiment is classed as functional. The method in brief:
as §1

Experiment [22] concerns Mus musculus. The experiment can be described thus: Incidence of disease(mouse type II collagen arthritis) was scored as the percentage of animals within each experimental group that exhibited joint or limb inflammation on day 44 at intraperitoneal of dose 15 mg/kg. Type of experiment: functional. Put shortly: as §1
In experiment [23] the test system is Mus musculus. In words: Tested for antiinflammatory activity on mouse type II collagen arthritis as Paw swelling* of all animals in each group on day 44 at intraperitoneal dose of 9 mg/kg. Type of experiment: functional. Put shortly: as §2
For experiment [24], the system named is Mus musculus. In words: Tested for antiinflammatory activity on mouse type II collagen arthritis as Paw swelling* of all animals in each group on day 30 at intraperitoneal dose of 9 mg/kg. The experiment is classed as functional. The method in brief: as §2
The subject of experiment [25] is Mus musculus. The experiment can be described thus: Tested for antiinflammatory activity on mouse type II collagen arthritis as Paw swelling* of all animals in each group on day 37 at intraperitoneal dose of 12 mg/kg. Type of experiment: functional. Put shortly:
as §2

Experiment [26] has as its system Mus musculus. In words: Tested for antiinflammatory activity on mouse type II collagen arthritis as Paw swelling* of all animals in each group on day 37 at intraperitoneal dose of 15 mg/kg. Type of experiment: functional. Put shortly: as §2
Experiment [27] relates to Mus musculus. The experiment can be described thus: Incidence of disease(mouse type II collagen arthritis) was scored as the percentage of animals within each experimental group that exhibited joint or limb inflammation on day 37 at intraperitoneal of dose 10 mg/kg. The experiment is classed as functional. Put shortly:
as §1

For experiment [28], the system named is Mus musculus. The experiment can be described thus: Incidence of disease(mouse type II collagen arthritis) was scored as the percentage of animals within each experimental group that exhibited joint or limb inflammation on day 23 at intraperitoneal dose of 10 mg/kg. Type of experiment: functional. The method in brief: as §1
The subject of experiment [29] is Mus musculus. The experiment can be described thus: Incidence of disease(mouse type II collagen arthritis) was scored as the percentage of animals within each experimental group that exhibited joint or limb inflammation on day 30 at intraperitoneal of dose 10 mg/kg. Type of experiment: functional. The method in brief: as §1
For experiment [30], the system named is Mus musculus. In words: Tested for antiinflammatory activity on mouse type II collagen arthritis as Paw swelling* of all animals in each group on day 23 at intraperitoneal dose of 10 mg/kg. The experiment is classed as functional. Put shortly:
as §2

The test system of experiment [31] is Mus musculus. The experiment can be described thus: Tested for antiinflammatory activity on mouse type II collagen arthritis as Paw swelling* of all animals in each group on day 44 at intraperitoneal dose of 10 mg/kg. The experiment is classed as functional. Put shortly:
as §2

Experiment [32] relates to Mus musculus. The experiment can be described thus: Tested for antiinflammatory activity on mouse type II collagen arthritis as Paw swelling* of all animals in each group on day 30 at intraperitoneal dose of 10 mg/kg. The experiment is classed as functional. The method in brief:
as §2

The subject of experiment [33] is Mus musculus. In words: Incidence of disease(mouse type II collagen arthritis) was scored as the percentage of animals within each experimental group that exhibited joint or limb inflammation on day 44 at intraperitoneal of dose 10 mg/kg. The experiment is classed as functional. The method in brief:
as §1

Experiment [34] has as its system Mus musculus. The experiment can be described thus: Tested for antiinflammatory activity on mouse type II collagen arthritis as Paw swelling* of all animals in each group on day 37 at intraperitoneal dose of 10 mg/kg. The experiment is classed as functional. Put shortly:
as §2

The term IC50 denotes the concentration needed to halve the response being measured. Read a high IC50 as weaker potency. With `Nc1nc(N)c2nc(CCc3ccc(C(=O)N[C@@H](CCC(=O)O)C(=O)O)cc3)cnc2n1`, the IC50 came out at 98 nM in [1] and 3.7 nM in [2]. Besides, the Animals in [3] was determined as 38%; in experiment [4], 38%; in [5], 50%; in [6], 50%; in experiment [7], 12%; in experiment [8], 0%. Further, the Animals stood at 25% in [9]; 50% in [10]; 50% in experiment [11]; 38% in experiment [20]; 62% in experiment [21]; 38% in experiment [22]. Further, the Paw swelling in [12] was determined as 2.28 mm; in experiment [13], 2.33 mm; in experiment [14] it was 2.3 mm; in [15], 2.19 mm; in experiment [16], 2.36 mm; in [17] it was 2.31 mm. The Paw swelling in experiment [18] was 2.21 mm; in [19], 2.2 mm; in experiment [23], 2.32 mm; in experiment [24], 2.32 mm; in experiment [25], 2.31 mm; in experiment [26], 2.29 mm.
Consider `CCC(Cc1cnc2nc(N)nc(N)c2n1)c1ccc(C(=O)NC(CCC(=O)O)C(=O)O)s1` (centres undefined), for which the IC50 in experiment [1] is 1.6 nM; in [2], 3.7 nM. For the same compound, the Animals in experiment [3] turned out to be 0%; in experiment [27], 25%; in experiment [6], 12%; in experiment [28], 0%; in [8], 0%; in experiment [29] it was 0%. Moreover, the Animals amounted to 38% in experiment [33] and 12% in experiment [22]. Further, the Paw swelling in experiment [30] was 2.13 mm; in [31] it was 2.25 mm; in [14] it was 2.26 mm; in [32] it was 2.15 mm; in experiment [17], 2.17 mm; in experiment [19] it was 2.15 mm. The values for the Paw swelling in experiment [34] and in experiment [26] were 2.23 mm and 2.21 mm, respectively.
